In ChEMBL document CHEMBL3045170, “Synthesis and biological activity of organotin 4-methyl-1,2,3-thiadiazole-5-carboxylates and benzo[1,2,3]thiadiazole-7-carboxylates” (J Agric Food Chem, 2010):

How the values were obtained:
Type in all cases: functional
Settings in all cases: for inhibition of growth at 50 µg/mL: 48 h, read-out: GI
[1] = tested on: Botryosphaeria berengeriana; test: Fungicidal activity against Botryosphaeria berengeriana assessed as growth inhibition at 50 ug/ml after 2 days
Summary of the method: (§1)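 Poisoned-plate mycelial growth assay. The test sample was mixed into molten potato dextrose agar in a Petri dish before it set. Fungus was inoculated and incubated at 24-26 °C. Colony spread diameter was measured after 2 days, and percent growth inhibition was calculated relative to the corresponding control plate.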

[2] = tested on: Fusarium graminearum; test: Fungicidal activity against Fusarium graminearum assessed as growth inhibition at 50 ug/ml after 2 days
Summary of the method: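 Mycelial growth test on potato dextrose agar (9 mL) in Petri dishes, with the plate mixed thoroughly before setting. Gibberella zeae inoculated and cultured at 24-26 °C. Colony spread diameter measured after 2 days, and growth inhibition calculated relative to the corresponding control.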

[3] = tested on: Mycosphaerella arachidis; test: Fungicidal activity against Mycosphaerella arachidis assessed as growth inhibition at 50 ug/ml after 2 days; summary of the method: as §1
[4] = tested on: Botrytis cinerea; test: Fungicidal activity against Botryotinia fuckeliana assessed as growth inhibition at 50 ug/ml after 2 days; summary of the method: as §1
[5] = tested on: Alternaria solani; test: Fungicidal activity against Alternaria solani assessed as growth inhibition at 50 ug/ml after 2 days; summary of the method: as §1

Compound | inhibition of growth at 50 µg/mL [1] [%] | inhibition of growth at 50 µg/mL [2] [%] | inhibition of growth at 50 µg/mL [3] [%] | inhibition of growth at 50 µg/mL [4] [%] | inhibition of growth at 50 µg/mL [5] [%] | growth inhibition (GI) [1] [%] | growth inhibition (GI) [2] [%] | growth inhibition (GI) [3] [%] | growth inhibition (GI) [4] [%] | growth inhibition (GI) [5] [%]
O=C(O)c1cccc2nnsc12 [1,2,3-benzothia-diazole-7-carboxylic acid] | 40.5 | 60.7 | 30.8 | 72.1 | 42.4 |  |  |  |  | 
CCCC1COC(Cn2cncn2)(c2ccc(Cl)cc2Cl)O1 (stereo not given) [PROPICONAZOLE] | 100 | 100 | 100 | 100 | 89.2 |  |  |  |  | 
dibutylstannanediyl dibenzo[d][1,2,3]thiadiazole-7-carboxylate |  |  |  |  |  | 27.3 | 58.3 | 23.1 | 29.7 | 19.8
diethylstannanediyl dibenzo[d][1,2,3]thiadiazole-7-carboxylate |  |  |  |  |  | 36.7 | 50 | 20.5 | 43.2 | 32.3
tributylstannyl benzo[d][1,2,3]thiadiazole-7-carboxylate |  |  |  |  |  | 97.2 | 92.9 | 97.4 | 98.2 | 92.5
tricyclohexylstannyl benzo[d][1,2,3]thiadiazole-7-carboxylate |  |  |  |  |  | 92.5 | 50 | 76.7 | 94.1 | 50
triethylstannyl benzo[d][1,2,3]thiadiazole-7-carboxylate |  |  |  |  |  | 100 | 100 | 100 | 100 | 100
triphenylstannyl benzo[d][1,2,3]thiadiazole-7-carboxylate |  |  |  |  |  | 97.2 | 54.8 | 71.8 | 91.9 | 92.5
